Here are results for 16 molecules from ChEMBL document CHEMBL2401686, “Synthesis of novel 1-[5-(4-methoxy-phenyl)-[1,3,4]oxadiazol-2-yl]-piperazine derivatives and evaluation of their in vivo anticonvulsant activity” (Eur J Med Chem, 2013).

The test system of data set [1] is Mus musculus. Briefly: Neurotoxicity in mouse assessed as inability to maintain equilibrium on rod at 100 mg/kg, po after 1 hr by rotarod test relative to control. The format is toxicity, organism-based. On the set-up: dose 100 mg/kg, route oral. Particulars: in vivo. The gist of the method: (§1)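 Mice pre-trained on accelerating rotorod (10 rpm, rod diameter 3.2 cm), then dosed orally at 100 mg/kg. Neurotoxicity is failure to keep equilibrium on the rod for at least 1 min in each of three trials, checked at 0.5, 1, 2 and 4 h. Reported as animals showing neurotoxicity per number tested (n = 4); phenytoin standard.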

For data set [2], the system named is Mus musculus. The experiment in a line: Neurotoxicity in mouse assessed as inability to maintain equilibrium on rod at 100 mg/kg, po after 0.5 hrs by rotarod test relative to control. The format is toxicity, organism-based. As to conditions: in vivo. On the set-up: dose 100 mg/kg, route oral. The gist of the method: as §1
(Falling from the rotarod earlier than controls is read as motor impairment.)

Data set [3] has as its system Mus musculus. Briefly: Neurotoxicity in mouse assessed as inability to maintain equilibrium on rod at 100 mg/kg, po after 2 hrs by rotarod test relative to control. It counts as toxicity, organism-based. On the set-up: dose 100 mg/kg, route oral. Particulars: in vivo. The gist of the method: as §1
For data set [4], the system named is Mus musculus. Briefly: Neurotoxicity in mouse assessed as inability to maintain equilibrium on rod at 100 mg/kg, po after 4 hrs by rotarod test relative to control. The format is toxicity, organism-based. More on the design: dose 100 mg/kg, route oral. Particulars: in vivo. The gist of the method: as §1
For data set [5], the system named is Rattus norvegicus. Briefly: Anticonvulsant activity in Wistar rat assessed as protection against maximal electroshock-induced seizure at 100 mg/kg, po administered 30 mins prior to test relative to control. The format is functional. The gist of the method: (§2)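 Male Wistar rats, n = 6 per group; 100 mg/kg given orally as solution in 1% sodium carboxymethyl cellulose, 30 min before maximal electroshock; observed 2 min. E/F is extension phase (s)/flexion phase (s). % protection = (control − test)/control × 100 against vehicle control; phenytoin 100 mg/kg reference; mean values.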

For data set [6], the system named is Rattus norvegicus. The experiment in a line: Anticonvulsant activity in Wistar rat maximal electroshock seizure model assessed as decrease in ratio of extension phase and flexion phase at 100 mg/kg, po administered 30 mins prior to test. The format is functional. The gist of the method:
as §2
(Protection in the maximal electroshock model is a classic sign of anticonvulsant action.)

In the case of `COc1ccc(-c2nnc(N3CCN(S(=O)(=O)c4ccc(Br)c(C)c4)CC3)o2)cc1`, the Activity in data set [1] was 0%; in data set [2], 0%; in data set [3], 0%; in data set [4], 0%; in data set [5] it was 52.42%. Moreover, the Ratio in data set [6] came to 6.29.

Consider `COc1ccc(-c2nnc(N3CCN(S(=O)(=O)c4ccc(-c5ccccc5)cc4)CC3)o2)cc1`, for which the Activity in data set [1] is recorded as 0%; in data set [2], 0%; in data set [3], 0%; in data set [4], 0%; in data set [5] it was 23.34%. Further, the Ratio in data set [6] came to 7.11.

With `COc1ccc(-c2nnc(N3CCN(S(=O)(=O)c4ccc(C#N)cc4)CC3)o2)cc1`, the Activity in data set [1] is 0%; in data set [2], 0%; in data set [3], 0%; in data set [4], 0%; in data set [5] it was 42.4%. Also, the Ratio in data set [6] is 6.34.

`COc1ccc(-c2nnc(N3CCN(S(=O)(=O)c4ccc(C(F)(F)F)cc4[N+](=O)[O-])CC3)o2)cc1`: the Activity in data set [5] came out at 77.64%. Moreover, the Ratio in data set [6] came out at 1.91.

As to `COc1ccc(-c2nnc(N3CCN(S(=O)(=O)c4ccc(Oc5ccccc5)cc4)CC3)o2)cc1`, the Activity in data set [1] is on record as 0%; in data set [2], 0%; in data set [3] it was 0%; in data set [4] it was 0%; in data set [5], 74.31%. The Ratio in data set [6] amounted to 1.96.

As to `COc1ccc(-c2nnc(N3CCN(S(=O)(=O)c4cc(Cl)sc4Cl)CC3)o2)cc1`, the Activity stood at 0% in data set [1]; 0% in data set [2]; 0% in data set [3]; 0% in data set [4]; 73.47% in data set [5]. For the same molecule, in data set [6], the Ratio was 2.11.

Regarding `COc1ccc(-c2nnc(N3CCN(S(=O)(=O)c4ccc5ccccc5c4)CC3)o2)cc1`, the Activity in data set [1] was 0%; in data set [2], 0%; in data set [3], 25%; in data set [4], 25%; in data set [5], 31.54%. Besides, the Ratio in data set [6] was 6.96.

On to `COc1ccc(-c2nnc(N3CCN(S(=O)(=O)c4c(C)noc4C)CC3)o2)cc1`, for which the Activity in data set [1] was found to be 0%; in data set [2], 0%; in data set [3] it was 0%; in data set [4], 0%; in data set [5], 71.25%. Moreover, the Ratio in data set [6] was determined as 2.34.

Take `COc1ccc(-c2nnc(N3CCN(S(=O)(=O)c4ccc(C(C)(C)C)cc4)CC3)o2)cc1`: the Activity is recorded as 0% in data set [1]; 0% in data set [2]; 0% in data set [3]; 0% in data set [4]; 17.32% in data set [5]. In data set [6], the Ratio amounted to 7.64.

`COc1ccc(-c2nnc(N3CCN(S(=O)(=O)c4ccccc4[N+](=O)[O-])CC3)o2)cc1`: the Activity in data set [1] is listed as 0%; in data set [2], 0%; in data set [3], 0%; in data set [4] it was 0%; in data set [5], 59.64%. Moreover, the Ratio in data set [6] is recorded as 5.49.

As for `COc1ccc(-c2nnc(N3CCN(S(=O)(=O)c4cccc(C(F)(F)F)c4)CC3)o2)cc1`, the Activity in data set [1] worked out at 0%; in data set [2] it was 0%; in data set [3], 0%; in data set [4] it was 0%; in data set [5] it was 53.01%. Besides, the Ratio in data set [6] was 6.11.

For `COc1ccc(-c2nnc(N3CCN(S(C)(=O)=O)CC3)o2)cc1`, the Activity in data set [1] is listed as 0%; in data set [2], 0%; in data set [3], 25%; in data set [4], 25%; in data set [5] it was 10.63%. In addition, in data set [6], the Ratio amounted to 8.15.

With `COc1ccc(-c2nnc(N3CCN(S(=O)(=O)c4ccc(C)cc4)CC3)o2)cc1`, the Activity came out at 0% in data set [1]; 0% in data set [2]; 25% in data set [3]; 25% in data set [4]; 17.03% in data set [5]. For the same molecule, in data set [6], the Ratio is recorded as 7.68.

With `COc1ccc(-c2nnc(N3CCN(S(=O)(=O)c4ccc(Br)cc4)CC3)o2)cc1`, the Activity in data set [1] is recorded as 0%; in data set [2], 0%; in data set [3], 0%; in data set [4], 0%; in data set [5], 50.79%. In addition, the Ratio in data set [6] turned out to be 6.51.

Take `COc1ccc(-c2nnc(N3CCN(S(=O)(=O)c4ccc(I)cc4)CC3)o2)cc1`: the Activity in data set [1] was 0%; in data set [2], 0%; in data set [3] it was 0%; in data set [4], 0%; in data set [5], 50.43%. Also, the Ratio in data set [6] was determined as 6.57.

With `O=C1NC(=O)C(c2ccccc2)(c2ccccc2)N1` [PHENYTOIN], the Activity is 0% in data set [1]; 0% in data set [2]; 0% in data set [3]; 0% in data set [4]; 75.88% in data set [5]. The Ratio in data set [6] was 1.98.
